Measured values: ChEMBL document CHEMBL4052686, “Synthesis and antibacterial activity of 5-methylphenanthridium derivatives as FtsZ inhibitors” (2017)
≈ marks a conversion by molar mass, not a printed value. Calls of active or inactive are those of the source. The calls are words filed in the database; no cut-off is given here.

Tests used:
Escherichia coli [1] = assay: Inhibition of FtsZ in penicillin-susceptible Escherichia coli ATCC 25922 assessed as lowest drug concentration causing inhibition of cell division incubated for 5 hrs by phase-contrast light microscopy
Method in brief: (§1)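 Cell division inhibition judged from bacterial cell morphology under phase-contrast light microscopy, scored as lowest concentration altering division; penicillin-susceptible strains B. subtilis ATCC9372, E. coli ATCC25922, P. aeruginosa ATCC27853, S. aureus ATCC25923.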

Streptococcus pyogenes [2] = assay: Antibacterial activity against penicillin-susceptible Streptococcus pyogenes clinical isolates incubated for 24 hrs by tube-dilution method; type: functional
Staphylococcus aureus [3] = assay: Antibacterial activity against penicillin-resistant Staphylococcus aureus clinical isolates incubated for 24 hrs by tube-dilution method; type: functional
Staphylococcus aureus [4] = assay: Antibacterial activity against […] Staphylococcus aureus ATCC 29213 incubated for 24 hrs by tube-dilution method; type: functional; conditions: ATCC 29213, 24 h
Method in brief: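 Broth tube-dilution MIC run as NCCLS recommends, against the […] S. aureus strain ATCC29213.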

Pseudomonas aeruginosa [5] = assay: Antibacterial activity against penicillin-susceptible Pseudomonas aeruginosa ATCC 27853 incubated for 24 hrs by tube-dilution method; type: functional; conditions: ATCC 27853, 24 h
Method in brief: (§2)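 MIC by tube dilution per NCCLS; B. subtilis ATCC9372, E. coli ATCC25922, P. aeruginosa ATCC27853 and S. aureus ATCC25923 are penicillin-susceptible strains.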

[6] = system: Staphylococcus epidermidis; assay: Antibacterial activity against penicillin-resistant Staphylococcus epidermidis clinical isolates incubated for 24 hrs by tube-dilution method; type: functional
Pseudomonas aeruginosa [7] = assay: Inhibition of FtsZ in penicillin-susceptible Pseudomonas aeruginosa ATCC 27853 assessed as lowest drug concentration causing inhibition of cell division incubated for 5 hrs by phase-contrast light microscopy; method in brief: as §1
Staphylococcus aureus [8] = assay: Inhibition of FtsZ in penicillin-susceptible Staphylococcus aureus ATCC 25923 assessed as lowest drug concentration causing inhibition of cell division incubated for 5 hrs by phase-contrast light microscopy; method in brief: as §1
Sus scrofa = species on record: Sus scrofa; assay: Induction of porcine tubulin polymerisation at 2 times MIC for penicillin-resistant Staphylococcus aureus by fluorescence microscopy
Method in brief: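 Polymerisation of mammalian tubulin measured with a commercial tubulin assay kit, read by fluorescence of the kit reporter, with paclitaxel as the positive control for enhanced polymerisation.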

Bacillus subtilis [9] = assay: Inhibition of FtsZ in penicillin-susceptible Bacillus subtilis ATCC 9372 assessed as lowest drug concentration causing inhibition of cell division incubated for 5 hrs by phase-contrast light microscopy; method in brief: as §1
Streptococcus pyogenes [10] = assay: Antibacterial activity against penicillin-resistant Streptococcus pyogenes clinical isolates incubated for 24 hrs by tube-dilution method; type: functional
Staphylococcus aureus [11] = assay: Antibacterial activity against penicillin-susceptible Staphylococcus aureus ATCC 25923 incubated for 24 hrs by tube-dilution method; type: functional; conditions: ATCC 25923, 24 h; method in brief: as §2
Escherichia coli [12] = assay: Antibacterial activity against penicillin-susceptible Escherichia coli ATCC 25922 incubated for 24 hrs by tube-dilution method; type: functional; conditions: ATCC 25922, 24 h; method in brief: as §2
Bacillus subtilis [13] = assay: Antibacterial activity against penicillin-susceptible Bacillus subtilis ATCC 9372 incubated for 24 hrs by tube-dilution method; type: functional; conditions: ATCC 9372, 24 h; method in brief: as §2
Streptococcus pyogenes [14] = assay: Potency index, ratio of MIC for sanguinarine to MIC for test compound against penicillin-susceptible Streptococcus pyogenes clinical isolates incubated for 24 hrs by tube-dilution method; type: functional
Streptococcus pyogenes [15] = assay: Potency index, ratio of MIC for oxacillin sodium to MIC for test compound against penicillin-susceptible Streptococcus pyogenes clinical isolates incubated for 24 hrs by tube-dilution method; type: functional
Bacillus subtilis [16] = assay: Inhibition of FtsZ in penicillin-susceptible Bacillus subtilis ATCC 9372 assessed as inhibition of cell division at […] incubated for 5 hrs by phase-contrast light microscopy
Staphylococcus aureus [17] = assay: Inhibition of FtsZ in penicillin-susceptible Staphylococcus aureus ATCC 25923 assessed as inhibition of cell division at […] incubated for 5 hrs by phase-contrast light microscopy
Bacillus subtilis [18] = assay: Potency index, ratio of MIC for sanguinarine to MIC for test compound against penicillin-susceptible Bacillus subtilis ATCC 9372 incubated for 24 hrs by tube-dilution method; type: functional
Bacillus subtilis [19] = assay: Potency index, ratio of MIC for oxacillin sodium to MIC for test compound against penicillin-susceptible Bacillus subtilis ATCC 9372 incubated for 24 hrs by tube-dilution method; type: functional
Bacillus subtilis [20] = assay: Potency index, ratio of MIC for ciprofloxaxin to MIC for test compound against penicillin-susceptible Bacillus subtilis ATCC 9372 incubated for 24 hrs by tube-dilution method; type: functional
Bacillus subtilis [21] = assay: Potency index, ratio of MIC for curcumin to MIC for test compound against penicillin-susceptible Bacillus subtilis ATCC 9372 incubated for 24 hrs by tube-dilution method; type: functional

SMILES | MIC (Escherichia coli [1]) | MIC (Streptococcus pyogenes [2]) | MIC (Staphylococcus aureus [3]) | MIC (Staphylococcus aureus [4]) | MIC (Pseudomonas aeruginosa [5]) | MIC [6] | MIC (Pseudomonas aeruginosa [7]) | MIC (Staphylococcus aureus [8]) | Activity (Sus scrofa) | MIC (Bacillus subtilis [9]) | MIC (Streptococcus pyogenes [10]) | MIC (Staphylococcus aureus [11]) | MIC (Escherichia coli [12]) | MIC (Bacillus subtilis [13]) | further results
COc1ccc2c(c1)c1ccccc1c[n+]2C.[Cl-] | > 128 µg/mL | 8 µg/mL | 8 µg/mL | 128 µg/mL | > 128 µg/mL | 64 µg/mL | > 128 µg/mL | > 128 µg/mL | inactive | 8 µg/mL | 16 µg/mL | > 128 µg/mL | > 128 µg/mL | 8 µg/mL | 
C[n+]1cc2ccccc2c2cc(F)ccc21.[Cl-] | > 128 µg/mL | 32 µg/mL | 32 µg/mL | > 128 µg/mL | 128 µg/mL | > 128 µg/mL | 128 µg/mL | > 128 µg/mL | inactive | 16 µg/mL | 32 µg/mL | > 128 µg/mL | > 128 µg/mL | 16 µg/mL | 
C[n+]1cc2c3c(ccc2c2ccc4cc5c(cc4c21)OCO5)OCO3 | > 128 µg/mL | 8 µg/mL | 4 µg/mL | 8 µg/mL | > 128 µg/mL | 64 µg/mL | > 128 µg/mL | 8 µg/mL |  | 8 µg/mL | 8 µg/mL | 8 µg/mL | > 128 µg/mL | 8 µg/mL | 
C[n+]1cc2ccccc2c2cccc(OC(F)(F)F)c21.[Cl-] | > 128 µg/mL | 4 µg/mL | 8 µg/mL | 64 µg/mL | > 128 µg/mL | 32 µg/mL | > 128 µg/mL | 16 µg/mL | inactive | 4 µg/mL | 8 µg/mL | 16 µg/mL | > 128 µg/mL | 4 µg/mL | Ratio (Streptococcus pyogenes [14]): 2; Ratio (Streptococcus pyogenes [15]): 4; inhibition (Bacillus subtilis [16]): Active; inhibition (Staphylococcus aureus [17]): Active; Ratio (Bacillus subtilis [18]): 2; Ratio (Bacillus subtilis [19]): 2; Ratio (Bacillus subtilis [20]): 2; Ratio (Bacillus subtilis [21]): 8
Cc1cc(C)c2c(c1)c1ccccc1c[n+]2C.[Cl-] | > 128 µg/mL | 4 µg/mL | 4 µg/mL | 32 µg/mL | > 128 µg/mL | 128 µg/mL | 128 µg/mL | 64 µg/mL | inactive | 2 µg/mL | 8 µg/mL | 64 µg/mL | > 128 µg/mL | 4 µg/mL | Ratio (Streptococcus pyogenes [14]): 2; Ratio (Streptococcus pyogenes [15]): 4; Ratio (Bacillus subtilis [18]): 2; Ratio (Bacillus subtilis [19]): 2; Ratio (Bacillus subtilis [20]): 2; Ratio (Bacillus subtilis [21]): 8
Cc1onc(-c2ccccc2)c1C(=O)N[C@@H]1C(=O)N2[C@@H]1SC(C)(C)[C@@H]2C(=O)[O-].[Na+] |  | 1 µg/mL | > 128 µg/mL | 128 µg/mL | 128 µg/mL | 8 µg/mL |  |  |  |  | 2 µg/mL | 8 µg/mL | 128 µg/mL | 8 µg/mL | 
Cc1ccc2c(c1)c1ccccc1c[n+]2C.[Cl-] | > 128 µg/mL | 4 µg/mL | 4 µg/mL | 128 µg/mL | > 128 µg/mL | 128 µg/mL | > 128 µg/mL | 32 µg/mL | inactive | 4 µg/mL | 8 µg/mL | 64 µg/mL | > 128 µg/mL | 4 µg/mL | Ratio (Streptococcus pyogenes [14]): 2; Ratio (Streptococcus pyogenes [15]): 4; Ratio (Bacillus subtilis [18]): 2; Ratio (Bacillus subtilis [19]): 2; Ratio (Bacillus subtilis [20]): 2; Ratio (Bacillus subtilis [21]): 8
Cc1cccc2c3ccccc3c[n+](C)c12.[Cl-] | > 128 µg/mL | 4 µg/mL | 4 µg/mL | > 128 µg/mL | > 128 µg/mL | 128 µg/mL | > 128 µg/mL | 128 µg/mL | inactive | 4 µg/mL | 8 µg/mL | 128 µg/mL | > 128 µg/mL | 4 µg/mL | Ratio (Streptococcus pyogenes [14]): 2; Ratio (Streptococcus pyogenes [15]): 4; Ratio (Bacillus subtilis [18]): 2; Ratio (Bacillus subtilis [19]): 2; Ratio (Bacillus subtilis [20]): 2; Ratio (Bacillus subtilis [21]): 8
C[n+]1cc2ccccc2c2cc(C(C)(C)C)ccc21.[Cl-] | 128 µg/mL | 16 µg/mL | 16 µg/mL | > 128 µg/mL | > 128 µg/mL | 128 µg/mL | > 128 µg/mL | 64 µg/mL | inactive | 8 µg/mL | 16 µg/mL | 64 µg/mL | > 128 µg/mL | 8 µg/mL | 
COc1cccc2c3ccccc3c[n+](C)c12.[Cl-] | > 128 µg/mL | 16 µg/mL | 16 µg/mL | > 128 µg/mL | > 128 µg/mL | 128 µg/mL | > 128 µg/mL | > 128 µg/mL | inactive | 8 µg/mL | 16 µg/mL | > 128 µg/mL | > 128 µg/mL | 8 µg/mL | 
COc1cc(OC)c2c(c1)c1ccccc1c[n+]2C.[Cl-] | > 128 µg/mL | 4 µg/mL | 4 µg/mL | 32 µg/mL | > 128 µg/mL | 64 µg/mL | 128 µg/mL | 128 µg/mL | inactive | 2 µg/mL | 8 µg/mL | 128 µg/mL | > 128 µg/mL | 4 µg/mL | Ratio (Streptococcus pyogenes [14]): 2; Ratio (Streptococcus pyogenes [15]): 4; Ratio (Bacillus subtilis [18]): 2; Ratio (Bacillus subtilis [19]): 2; Ratio (Bacillus subtilis [20]): 2; Ratio (Bacillus subtilis [21]): 8
CSc1ccc2c(c1)c1ccccc1c[n+]2C.[Cl-] | 128 µg/mL | 32 µg/mL | 32 µg/mL | > 128 µg/mL | > 128 µg/mL | > 128 µg/mL | > 128 µg/mL | 128 µg/mL | inactive | 8 µg/mL | 32 µg/mL | 128 µg/mL | > 128 µg/mL | 8 µg/mL | 
CCCCc1ccc2c(c1)c1ccccc1c[n+]2C.[Cl-] | 128 µg/mL | 8 µg/mL | 8 µg/mL | > 128 µg/mL | > 128 µg/mL | > 128 µg/mL | > 128 µg/mL | 64 µg/mL | inactive | 4 µg/mL | 8 µg/mL | 64 µg/mL | > 128 µg/mL | 4 µg/mL | 
C[n+]1cc2ccccc2c2ccccc21.[Cl-] | > 128 µg/mL | 32 µg/mL | 32 µg/mL | > 128 µg/mL | 128 µg/mL | > 128 µg/mL | 128 µg/mL | > 128 µg/mL | inactive | 16 µg/mL | 32 µg/mL | > 128 µg/mL | > 128 µg/mL | 16 µg/mL | 
C[n+]1cc2ccccc2c2cc(C(F)(F)F)ccc21.[Cl-] | > 128 µg/mL | 128 µg/mL | 128 µg/mL | > 128 µg/mL | > 128 µg/mL | 128 µg/mL | > 128 µg/mL | 128 µg/mL | inactive | 64 µg/mL | 128 µg/mL | 128 µg/mL | > 128 µg/mL | 128 µg/mL | 
C[n+]1cc2ccccc2c2cc(Cl)ccc21.[Cl-] | 128 µg/mL | 32 µg/mL | 32 µg/mL | > 128 µg/mL | > 128 µg/mL | > 128 µg/mL | > 128 µg/mL | > 128 µg/mL | inactive | 16 µg/mL | 32 µg/mL | > 128 µg/mL | 128 µg/mL | 16 µg/mL | 
O=C(O)c1cn(C2CC2)c2cc(N3CCNCC3)c(F)cc2c1=O [CIPROFLOXACIN] |  |  |  | 4 µg/mL (≈ 12.1 µM) |  |  |  |  |  |  |  | 32 µg/mL (≈ 96.6 µM) |  | 8 µg/mL (≈ 24.1 µM) | 
